Results reported in ChEMBL document CHEMBL4414600, “Discovery of a Furanopyrimidine-Based Epidermal Growth Factor Receptor Inhibitor (DBPR112) as a Clinical Candidate for the Treatment of Non-Small Cell Lung Cancer” (J Med Chem, 2019).
pIC50: −log10 of the molar value. Calls of active or inactive are those of the source. No cut-off for these calls is given here.

Experiments:
NCI-H1975 [1] = assay: Cytotoxicity in human NCI-H1975 cells assessed as reduction in cell viability incubated for 96 hrs by MTS method; assay type: functional
HCC827 [2] = assay: Cytotoxicity in human HCC827 cells assessed as reduction in cell viability incubated for 96 hrs by MTS method; assay type: functional
[3] = molecular target: Epidermal growth factor receptor (Homo sapiens, UniProt P00533)
[4] = molecular target: Epidermal growth factor receptor (Homo sapiens, UniProt P00533, L858R/T790M)
[5] = Inhibition of GST-tagged human EGFR D770GY mutant using poly(Glu, Tyr) 4:1 substrate incubated for 120 mins by kinase-Glo plus luminescent kinase assay
A-431 = assay: Cytotoxicity in human A431 cells assessed as reduction in cell viability incubated for 96 hrs by MTS method; assay type: functional
[6] = Inhibition of GST-tagged human HER2 V777_G778insCG mutant mutant using poly(Glu, Tyr) 4:1 substrate incubated for 120 mins by kinase-Glo plus luminescent kinase assay
[7] = Clearance in rat at 5 mg/kg, iv; assay type: ADME, organism-based; conditions: in vivo
[8] = Half life in rat at 20 mg/kg, po; assay type: ADME, organism-based; conditions: in vivo
How it was run: (§1)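 Rat pharmacokinetics: single IV injection at 5 mg/kg or oral dosing at 20 mg/kg (23.6 mg/kg oral for one compound). Plasma parameters t1/2, CL, Vss, AUC(0-inf), Cmax, Tmax and oral bioavailability F were derived from the concentration–time profiles.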

[9] = Cmax in rat at 20 mg/kg, po; assay type: ADME, organism-based; design: dose 20 mg/kg, route oral; conditions: in vivo; how it was run: as §1
[10] = Oral bioavailability in rat at 20 mg/kg; assay type: ADME, organism-based; conditions: in vivo; how it was run: as §1
[11] = AUC (0 to infinity) in rat at 20 mg/kg, po; assay type: ADME, organism-based; design: dose 20 mg/kg, route oral, time infinity; conditions: in vivo; how it was run: as §1
[12] = Tmax in rat at 20 mg/kg, po; assay type: ADME, organism-based; conditions: in vivo; how it was run: as §1
[13] = Half life in rat at 5 mg/kg, iv; assay type: ADME, organism-based; conditions: in vivo
[14] = Volume of distribution at steady state in rat at 5 mg/kg, iv; assay type: ADME, organism-based; conditions: in vivo, read-out: Vdss
[15] = AUC (0 to infinity) in rat at 5 mg/kg, iv; assay type: ADME, organism-based; design: dose 5 mg/kg, time infinity, route intravenous; conditions: in vivo
[16] = molecular target: Epidermal growth factor receptor (Homo sapiens, UniProt P00533, A763-Y764INSFHEA); assay: Inhibition of GST-tagged human EGFR A763_Y764insFHEA mutant using poly(Glu, Tyr) 4:1 substrate incubated for 120 mins by kinase-Glo plus luminescent kinase assay
[17] = molecular target: Epidermal growth factor receptor (Homo sapiens, UniProt P00533, D770-N771INSNPG); assay: Inhibition of GST-tagged human EGFR D770_N771insNPG mutant using poly(Glu, Tyr) 4:1 substrate incubated for 120 mins by kinase-Glo plus luminescent kinase assay
HCC827 [18] = conditions: Homo sapiens
[19] = Toxicity in athymic NU-Fox1nu nude mouse xenografted with human HCC827 cells assessed as induction of body weight loss at 20 mg/kg, po dosed via gavage for 5 days/week for 2 consecutive weeks; assay type: organism-based; conditions: in vivo, 120 h
How it was run: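 Male athymic NU-Fox1nu nude mice, 6–8 weeks old, were inoculated subcutaneously at the left flank with 5x10^6 HCC827 (exon 19 Del E746_A750) cells. Oral gavage began at a mean tumor size of about 500 mm³, in 1% methylcellulose/0.5% Tween 80/98.5% water, once daily on days 1-5 and 8-12. Tumor volume (V = 0.5 a × b², caliper) and body weight were tracked.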

NCI-H1975 [20] = assay: Antitumor activity against human NCI-H1975 cells xenografted in nude BALB/c mouse assessed as inhibition of tumor growth at 15 mg/kg, po QD for 15 days relative to control; assay type: functional; conditions: 360 h, read-out: TGI
How it was run: (§2)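 H1975 cells were grown in RPMI1640 with 10% heat-inactivated FBS at 37 °C, 5% CO2, and passaged by trypsin-EDTA. 5x10^6 cells in 0.1 ml PBS were injected subcutaneously at the right flank of BALB/c nude mice. Oral QD dosing for 15 days began at a mean tumor size of 147 mm³, n = 5 per group.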

[21] = Toxicity in nude BALB/c mouse xenografted with human NCI-H1975 cells assessed as induction of body weight loss at 15 mg/kg, po QD for 15 days relative to control; assay type: organism-based; conditions: in vivo, 360 h; how it was run: as §2
[22] = Toxicity in nude BALB/c mouse xenografted with human NCI-H1975 cells assessed as drug tolerability at 15 mg/kg, po QD for 15 days relative to control; assay type: organism-based; conditions: in vivo, 360 h; how it was run: as §2
[23] = Toxicity in ICR mouse assessed as induction of skin rash at 100 mg/kg, po QD for 2 weeks; assay type: organism-based; conditions: in vivo, 336 h
[24] = Toxicity in ICR mouse assessed as induction of fur loss in nose and abdomen area at 100 mg/kg, po QD for 2 weeks; assay type: organism-based; conditions: in vivo, 336 h

Sequence of Epidermal growth factor receptor (Homo sapiens, UniProt P00533) (P00533 whole entry): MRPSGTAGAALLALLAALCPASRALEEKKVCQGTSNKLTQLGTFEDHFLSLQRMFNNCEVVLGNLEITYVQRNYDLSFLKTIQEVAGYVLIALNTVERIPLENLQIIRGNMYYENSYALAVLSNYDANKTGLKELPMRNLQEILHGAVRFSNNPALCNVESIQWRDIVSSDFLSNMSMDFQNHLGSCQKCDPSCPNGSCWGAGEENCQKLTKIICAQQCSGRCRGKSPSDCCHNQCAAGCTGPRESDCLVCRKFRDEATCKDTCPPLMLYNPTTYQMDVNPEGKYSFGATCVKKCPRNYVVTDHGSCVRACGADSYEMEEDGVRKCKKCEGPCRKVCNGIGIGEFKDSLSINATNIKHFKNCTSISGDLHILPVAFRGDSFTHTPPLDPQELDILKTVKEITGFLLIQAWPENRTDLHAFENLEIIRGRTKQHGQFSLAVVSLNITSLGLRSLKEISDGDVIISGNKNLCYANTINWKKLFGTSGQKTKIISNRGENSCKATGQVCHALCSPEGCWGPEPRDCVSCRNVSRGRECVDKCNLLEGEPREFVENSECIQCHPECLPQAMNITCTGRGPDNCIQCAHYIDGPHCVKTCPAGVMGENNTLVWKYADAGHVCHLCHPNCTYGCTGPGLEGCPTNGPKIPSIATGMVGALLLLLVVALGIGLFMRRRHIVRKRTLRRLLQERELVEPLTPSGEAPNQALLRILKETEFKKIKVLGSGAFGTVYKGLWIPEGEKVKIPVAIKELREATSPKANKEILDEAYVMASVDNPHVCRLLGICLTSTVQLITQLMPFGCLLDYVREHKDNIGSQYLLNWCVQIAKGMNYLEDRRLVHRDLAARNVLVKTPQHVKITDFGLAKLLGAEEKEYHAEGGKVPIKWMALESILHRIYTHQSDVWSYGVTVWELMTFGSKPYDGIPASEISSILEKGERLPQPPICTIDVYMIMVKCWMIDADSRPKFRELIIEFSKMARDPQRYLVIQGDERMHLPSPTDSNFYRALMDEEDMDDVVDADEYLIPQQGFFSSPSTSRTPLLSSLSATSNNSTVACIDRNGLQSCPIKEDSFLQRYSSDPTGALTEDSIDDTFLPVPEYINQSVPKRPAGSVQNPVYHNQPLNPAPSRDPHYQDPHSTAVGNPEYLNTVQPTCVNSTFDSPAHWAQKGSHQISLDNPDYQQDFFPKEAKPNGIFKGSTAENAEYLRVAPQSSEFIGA
Sequence of Epidermal growth factor receptor (Homo sapiens, UniProt P00533, L858R/T790M) (P00533 25-1210 T790M/L858R limits assumed): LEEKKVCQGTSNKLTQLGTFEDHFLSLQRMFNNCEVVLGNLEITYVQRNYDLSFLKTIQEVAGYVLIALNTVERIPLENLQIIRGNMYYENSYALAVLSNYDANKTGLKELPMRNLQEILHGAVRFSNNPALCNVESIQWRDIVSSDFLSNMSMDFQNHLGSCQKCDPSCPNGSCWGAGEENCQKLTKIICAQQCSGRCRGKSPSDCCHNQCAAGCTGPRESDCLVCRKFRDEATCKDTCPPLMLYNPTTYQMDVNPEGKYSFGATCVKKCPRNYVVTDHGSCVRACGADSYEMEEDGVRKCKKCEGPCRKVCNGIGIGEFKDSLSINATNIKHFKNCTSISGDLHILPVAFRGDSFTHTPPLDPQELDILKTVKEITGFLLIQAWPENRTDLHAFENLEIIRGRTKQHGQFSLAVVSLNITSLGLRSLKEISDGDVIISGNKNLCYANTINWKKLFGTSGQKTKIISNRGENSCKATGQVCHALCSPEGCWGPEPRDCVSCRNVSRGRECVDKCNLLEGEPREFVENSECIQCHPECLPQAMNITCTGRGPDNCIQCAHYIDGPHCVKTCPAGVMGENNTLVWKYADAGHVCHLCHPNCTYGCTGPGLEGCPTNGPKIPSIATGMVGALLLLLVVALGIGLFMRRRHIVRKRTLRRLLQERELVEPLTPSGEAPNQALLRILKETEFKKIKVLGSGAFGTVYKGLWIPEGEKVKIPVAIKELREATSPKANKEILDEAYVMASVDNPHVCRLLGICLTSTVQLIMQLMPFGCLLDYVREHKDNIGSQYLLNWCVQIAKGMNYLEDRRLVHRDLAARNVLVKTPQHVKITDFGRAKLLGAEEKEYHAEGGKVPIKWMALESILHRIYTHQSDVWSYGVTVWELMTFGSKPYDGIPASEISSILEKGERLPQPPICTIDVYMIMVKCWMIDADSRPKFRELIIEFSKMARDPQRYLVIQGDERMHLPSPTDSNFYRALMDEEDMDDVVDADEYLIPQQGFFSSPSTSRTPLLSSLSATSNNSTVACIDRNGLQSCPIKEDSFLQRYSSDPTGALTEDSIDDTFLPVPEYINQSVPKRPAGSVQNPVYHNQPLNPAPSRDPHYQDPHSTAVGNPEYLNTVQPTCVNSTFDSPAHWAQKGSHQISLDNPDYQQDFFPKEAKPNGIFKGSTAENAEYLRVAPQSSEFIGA
Sequence of Epidermal growth factor receptor (Homo sapiens, UniProt P00533, D770-N771INSNPG) (P00533 whole entry, looked up, stated change not applied): as the sequence (P00533 whole entry) above
Sequence of Epidermal growth factor receptor (Homo sapiens, UniProt P00533, A763-Y764INSFHEA) (P00533 whole entry, looked up, stated change not applied): as the sequence (P00533 whole entry) above

Row | Structure (SMILES) | CC50 (NCI-H1975 [1]; Homo sapiens, NCI-H1975, 96 h) | CC50 (HCC827 [2]; Homo sapiens, HCC827, 96 h) | pIC50 [3] | pIC50 [4] | also measured
1 | O=C(/C=C/c1ccccc1)Nc1cccc(-c2c(-c3ccccc3)oc3ncnc(N[C@H](CO)c4ccccc4)c23)c1 | > 20000 nM | 1780 nM | 5.30 | < 5.00 | 
2 | C=CC(=O)Nc1cccc(-c2c(Cl)sc3ncnc(N[C@H](CO)c4ccccc4)c23)c1 | 8660 nM | 51 nM | 7.09 | 5.97 | 
3 | C=CC(=O)Nc1cccc(-c2c(-c3ccccc3OC)oc3ncnc(N[C@H](CO)c4ccccc4)c23)c1 | 4080 nM | 34 nM |  |  | pIC50 [5]: 9.53; CC50 (A-431; Homo sapiens, A-431, 96 h): > 8010 nM; pIC50 [6]: 8.28
4 | C/C=C/C(=O)Nc1cccc(-c2c(-c3ccccc3)oc3ncnc(N[C@H](CO)c4ccccc4)c23)c1 | 13200 nM | 307 nM | 6.62 | < 5.00 | 
5 | C=CC(=O)Nc1cccc(-c2c(C)oc3ncnc(N[C@H](CO)c4ccccc4)c23)c1 | > 20000 nM | 46 nM | 7.21 | 5.88 | 
6 | C=CC(=O)Nc1cccc(-c2c(-c3ccccc3)oc3ncnc(N[C@H](CO)c4ccccc4)c23)c1 |  |  |  |  | CC50 (NCI-H1975 [1]): 1260 nM; CC50 (HCC827 [2]): 24 nM; clearance [7]: 76.5 mL/min/kg; half-life [8]: 0.9 h; Cmax [9]: 193 ng/mL; bioavailability [10]: 5.5%; AUC(0-inf) [11]: 303 ng·h/mL; Tmax [12]: 1.2 h; half-life [13]: 0.5 h; Vd [14]: 2.3 L/kg; AUC(0-inf) [15]: 1100 ng·h/mL
7 | CCOC(=O)/C=C/C(=O)Nc1cccc(-c2c(-c3ccccc3)oc3ncnc(N[C@H](CO)c4ccccc4)c23)c1 | 7010 nM | 516 nM |  |  | 
8 | O=C(/C=C/CN1CCOCC1)Nc1cccc(-c2c(-c3ccccc3)oc3ncnc(N[C@H](CO)c4ccccc4)c23)c1 | 2830 nM | 17 nM | 7.72 | 6.55 | 
9 | C=CC(=O)Nc1cc(Nc2nccc(-c3cn(C)c4ccccc34)n2)c(OC)cc1N(C)CCN(C)C [OSIMERTINIB] |  |  |  |  | pIC50 [5]: 9.07; CC50 (A-431): […]; pIC50 [6]: 8.48
10 | O=C(O)/C=C/C(=O)Nc1cccc(-c2c(-c3ccccc3)oc3ncnc(N[C@H](CO)c4ccccc4)c23)c1 | > 20000 nM | 4120 nM | 5.51 | < 5.00 | 
11 | C=CC(=O)Nc1cccc(-c2c(-c3ccccc3)oc3ncnc(N[C@@H](CO)c4ccccc4)c23)c1 |  |  |  |  | CC50 (NCI-H1975 [1]): 13400 nM; CC50 (HCC827 [2]): 840 nM
12 | CCN(CC)C/C=C/C(=O)Nc1cccc(-c2c(-c3ccccc3)oc3ncnc(N[C@H](CO)c4ccccc4)c23)c1 | 2480 nM | 62 nM | 7.85 | 6.88 | 
13 | C=CS(=O)(=O)Nc1cccc(-c2c(-c3ccccc3)oc3ncnc(N[C@H](CO)c4ccccc4)c23)c1 | 7240 nM | 2710 nM | 5.43 | 5.61 | 
14 | C=CC(=O)Nc1cccc(-c2csc3ncnc(N[C@H](CO)c4ccccc4)c23)c1 | > 20000 nM | 56 nM | 7.09 | 5.64 | 
15 | C=CC(=O)Nc1cccc(-c2c(C)sc3ncnc(N[C@H](CO)c4ccccc4)c23)c1 | 12600 nM | 35 nM | 6.97 | 5.90 | 
16 | CC(C)C/C=C/C(=O)Nc1cccc(-c2c(-c3ccccc3)oc3ncnc(N[C@H](CO)c4ccccc4)c23)c1 | > 20000 nM | 679 nM | < 5.00 | < 5.00 | 
17 | CCN(C/C=C/C(=O)Nc1cccc(-c2c(-c3ccccc3)oc3ncnc(N[C@H](CO)c4ccccc4)c23)c1)CCO | 2410 nM | 19 nM | 7.89 | 6.93 | 
18 | C=CC(=O)Nc1cccc(-c2coc3ncnc(N[C@H](CO)c4ccccc4)c23)c1 | > 20000 nM | 744 nM | 6.80 | < 5.00 | 
19 | CC#CC(=O)Nc1cccc(-c2c(-c3ccccc3)oc3ncnc(N[C@H](CO)c4ccccc4)c23)c1 | 6740 nM | 182 nM | 7.19 | 5.20 | 
20 | OC[C@@H](Nc1ncnc2oc(-c3ccccc3)c(-c3ccccc3)c12)c1ccccc1 |  | 518 nM |  | < 5.00 | 
21 | C=CC(=O)N1CCC(Oc2cc3c(Nc4ccc(Cl)c(Cl)c4F)ncnc3cc2OC)CC1 [POZIOTINIB] |  |  |  |  | pIC50 [5]: 10.09; CC50 (A-431; Homo sapiens, A-431, 96 h): 31 nM; pIC50 [6]: 9.69
22 | C=CC(=O)Nc1cccc(-c2c(-c3ccccc3)sc3ncnc(N[C@H](CO)c4ccccc4)c23)c1 | 10700 nM | 146 nM | 6.87 | 6.19 | pIC50 [5]: 8.32; pIC50 [16]: 8.94; pIC50 [17]: 7.75; CC50 (A-431; Homo sapiens, A-431, 96 h): > 20000 nM; pIC50 [6]: 6.43
23 | C=CC(=O)Nc1cccc(-c2c(-c3ccccc3)oc3ncnc(N[C@H](C)c4ccccc4)c23)c1 | 4300 nM | 58 nM | 6.93 | 6.30 | pIC50 [5]: 9.19; pIC50 [16]: 9.67; pIC50 [17]: 8.83; CC50 (A-431; Homo sapiens, A-431, 96 h): 449 nM; pIC50 [6]: 8.09
24 | CN(C)C/C=C/C(=O)Nc1cc2c(Nc3ccc(F)c(Cl)c3)ncnc2cc1O[C@H]1CCOC1 [AFATINIB] | 224 nM | 14 nM |  |  | TGI (HCC827 [18]): Active; clearance [7]: 79.2 mL/min/kg; half-life [8]: 6 h; Activity [19]: 5%; Cmax [9]: 75.2 ng/mL; bioavailability [10]: 15.9%; AUC(0-inf) [11]: 676 ng·h/mL; inhibition in vivo at 15 mg/kg (NCI-H1975 [20]): 65%; Activity [21]: Non-Toxic; Activity [22]: Non-Toxic; Tmax [12]: 4.2 h; Activity [23]: Toxic; half-life [13]: 5.7 h; Vd [14]: 28.7 L/kg; AUC(0-inf) [15]: 1060 ng·h/mL; Activity [24]: Toxic
25 | C=CC(=O)Nc1cccc(-c2noc3ncnc(N[C@H](CO)c4ccccc4)c23)c1 | > 20000 nM | 105 nM | 6.38 | 5.33 | 
26 | CN(C)C/C=C/C(=O)Nc1cccc(-c2c(-c3ccccc3)oc3ncnc(N[C@@H](CO)c4ccccc4)c23)c1 |  |  |  |  | CC50 (HCC827 [2]): 1050 nM
